ChEMBL document CHEMBL4251567 (Eur J Med Chem, 2018)
Values belong to the compound of their own block, whether it stands above or below them.

Key:
[1] = biological target: Histone deacetylase 3 (Homo sapiens) (UniProt O15379); experiment: Inhibition of HDAC3 in human HeLa-S3 cell lysates assessed as remaining activity at 5 x 10^-6 M preincubated for 15 mins followed by HDAC-Glo substrate addition measured after 30 to 40 mins by […] relative to control
In short: (§1)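 Antibody-capture (ELISA-type) assay: HDAC antibody coated in carbonate/bicarbonate buffer pH 9.4, wells blocked with 5% milk in TBST. HeLa-S3 lysate added at 1 mg/mL for HDAC3, 1 h at 4 °C, then washed. Inhibitor in DMSO preincubated 15 min at RT in HDAC-Glo buffer. HDAC-Glo reagent added, luminescence read after 30-40 min. Concentrations are final. Background = no-antibody well; activity given as % of DMSO control.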

[2] = biological target: Histone deacetylase 3 (Homo sapiens) (UniProt O15379); experiment: Inhibition of HDAC3 in human HeLa-S3 cell lysates assessed as remaining activity at 1 x 10^-5 M preincubated for 15 mins followed by HDAC-Glo substrate addition measured after 30 to 40 mins by […] relative to control; in short: as §1
[3] = biological target: Histone deacetylase 3 (Homo sapiens) (UniProt O15379); experiment: Inhibition of HDAC3 in human HeLa-S3 cell lysates assessed as remaining activity at 8 x 10^-5 M preincubated for 15 mins followed by HDAC-Glo substrate addition measured after 30 to 40 mins by […] relative to control; in short: as §1
[4] = biological target: Histone deacetylase 3 (Homo sapiens) (UniProt O15379); experiment: Inhibition of HDAC3 in human HeLa-S3 cell lysates assessed as remaining activity at 2 x 10^-5 M preincubated for 15 mins followed by HDAC-Glo substrate addition measured after 30 to 40 mins by […] relative to control; in short: as §1
[5] = biological target: Histone deacetylase 1 (Homo sapiens) (UniProt Q13547); experiment: Inhibition of HDAC1 in human HeLa-S3 cell lysates assessed as remaining activity at 1 x 10^-5 M preincubated for 15 mins followed by HDAC-Glo substrate addition measured after 30 to 40 mins by fluorimetric method relative to control
Sequence of Histone deacetylase 1 (Homo sapiens) (Q13547 whole entry): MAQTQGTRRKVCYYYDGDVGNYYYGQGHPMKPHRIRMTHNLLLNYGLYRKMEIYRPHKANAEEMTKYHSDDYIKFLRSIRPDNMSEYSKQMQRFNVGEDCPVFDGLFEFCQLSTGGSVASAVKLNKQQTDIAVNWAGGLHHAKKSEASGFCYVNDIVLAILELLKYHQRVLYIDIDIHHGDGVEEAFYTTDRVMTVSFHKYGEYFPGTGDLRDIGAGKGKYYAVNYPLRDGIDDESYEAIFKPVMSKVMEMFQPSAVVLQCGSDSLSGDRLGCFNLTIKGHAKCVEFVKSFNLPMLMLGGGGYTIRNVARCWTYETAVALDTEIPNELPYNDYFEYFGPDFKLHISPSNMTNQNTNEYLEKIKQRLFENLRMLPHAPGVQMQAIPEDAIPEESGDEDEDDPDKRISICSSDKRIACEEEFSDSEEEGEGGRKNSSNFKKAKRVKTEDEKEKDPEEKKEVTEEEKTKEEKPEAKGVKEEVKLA
In short: (§2)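 HDAC1 was captured from HeLa-S3 lysate (100 μg/mL) onto wells precoated with anti-HDAC1 antibody (10 μg/mL, carbonate buffer pH 9.4) and milk-blocked, 1 h at 4 °C, then washed. Inhibitor in DMSO was added in HDAC-Glo buffer for 15 min at room temperature. HDAC-Glo reagent was added and luminescence read after 30-40 min. Concentrations are final. No-antibody background subtracted; % of DMSO control.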

[6] = biological target: T1, Protein deacetylase HDAC6 (Homo sapiens) (UniProt Q9UBN7); experiment: Inhibition of HDAC6 in human HeLa-S3 cell lysates assessed as remaining activity at 1.25 x 10^-8 M preincubated for 15 mins followed by HDAC-Glo substrate addition measured after 30 to 40 mins by […] relative to control
T1 sequence (whole entry): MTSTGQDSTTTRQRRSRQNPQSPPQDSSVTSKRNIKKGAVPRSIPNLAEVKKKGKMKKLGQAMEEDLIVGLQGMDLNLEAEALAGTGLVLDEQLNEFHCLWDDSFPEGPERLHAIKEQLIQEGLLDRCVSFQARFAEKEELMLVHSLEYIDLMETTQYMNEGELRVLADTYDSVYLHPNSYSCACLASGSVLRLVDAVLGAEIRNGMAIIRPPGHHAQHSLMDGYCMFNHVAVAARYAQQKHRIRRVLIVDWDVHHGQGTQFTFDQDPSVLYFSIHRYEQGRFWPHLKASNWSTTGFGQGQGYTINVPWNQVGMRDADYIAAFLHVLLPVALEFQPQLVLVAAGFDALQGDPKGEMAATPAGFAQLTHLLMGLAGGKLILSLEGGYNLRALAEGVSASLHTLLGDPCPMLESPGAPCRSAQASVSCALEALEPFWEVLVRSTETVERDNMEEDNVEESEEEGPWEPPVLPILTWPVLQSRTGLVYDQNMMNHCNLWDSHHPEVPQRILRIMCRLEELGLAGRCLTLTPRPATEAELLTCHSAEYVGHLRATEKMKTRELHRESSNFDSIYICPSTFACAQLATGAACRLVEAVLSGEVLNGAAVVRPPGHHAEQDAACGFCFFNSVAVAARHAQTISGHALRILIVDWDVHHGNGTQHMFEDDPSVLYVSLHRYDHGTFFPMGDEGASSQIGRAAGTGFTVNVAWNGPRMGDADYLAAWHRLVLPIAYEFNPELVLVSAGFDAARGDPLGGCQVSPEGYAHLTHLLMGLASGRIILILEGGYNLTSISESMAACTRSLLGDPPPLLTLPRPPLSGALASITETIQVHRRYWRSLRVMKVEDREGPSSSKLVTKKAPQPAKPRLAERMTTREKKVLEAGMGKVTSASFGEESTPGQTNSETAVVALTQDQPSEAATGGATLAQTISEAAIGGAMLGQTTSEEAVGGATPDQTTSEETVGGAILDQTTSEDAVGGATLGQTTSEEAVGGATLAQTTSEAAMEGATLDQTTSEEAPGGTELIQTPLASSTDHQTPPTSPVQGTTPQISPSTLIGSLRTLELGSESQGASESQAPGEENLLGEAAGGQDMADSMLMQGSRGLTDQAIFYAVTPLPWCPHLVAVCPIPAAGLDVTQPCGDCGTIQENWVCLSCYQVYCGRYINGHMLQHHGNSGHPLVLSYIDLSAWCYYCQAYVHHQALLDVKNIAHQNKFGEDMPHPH
In short: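 HDAC6 captured on an anti-HDAC6 antibody-coated plate (2 μg/mL, pH 9.4 carbonate buffer, milk-blocked). HeLa-S3 lysate loaded at 1 mg/mL, 1 h at 4 °C, then washed. 15 min RT preincubation with inhibitor in DMSO; HDAC-Glo reagent added, luminescence read at 30-40 min. Concentrations are final. Background = no-antibody well; values are % activity versus DMSO control.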

[7] = biological target: Histone deacetylase 1 (Homo sapiens) (UniProt Q13547); experiment: Inhibition of HDAC1 in human HeLa-S3 cell lysates assessed as remaining activity at 8 x 10^-5 M preincubated for 15 mins followed by HDAC-Glo substrate addition measured after 30 to 40 mins by […] relative to control
[8] = biological target: Histone deacetylase 2 (Homo sapiens) (UniProt Q92769); experiment: Inhibition of HDAC2 in human HeLa-S3 cell lysates assessed as remaining activity at 8 x 10^-5 M preincubated for 15 mins followed by HDAC-Glo substrate addition measured after 30 to 40 mins by […] relative to control
Sequence of Histone deacetylase 2 (Homo sapiens) (Q92769 whole entry, canonical isoform): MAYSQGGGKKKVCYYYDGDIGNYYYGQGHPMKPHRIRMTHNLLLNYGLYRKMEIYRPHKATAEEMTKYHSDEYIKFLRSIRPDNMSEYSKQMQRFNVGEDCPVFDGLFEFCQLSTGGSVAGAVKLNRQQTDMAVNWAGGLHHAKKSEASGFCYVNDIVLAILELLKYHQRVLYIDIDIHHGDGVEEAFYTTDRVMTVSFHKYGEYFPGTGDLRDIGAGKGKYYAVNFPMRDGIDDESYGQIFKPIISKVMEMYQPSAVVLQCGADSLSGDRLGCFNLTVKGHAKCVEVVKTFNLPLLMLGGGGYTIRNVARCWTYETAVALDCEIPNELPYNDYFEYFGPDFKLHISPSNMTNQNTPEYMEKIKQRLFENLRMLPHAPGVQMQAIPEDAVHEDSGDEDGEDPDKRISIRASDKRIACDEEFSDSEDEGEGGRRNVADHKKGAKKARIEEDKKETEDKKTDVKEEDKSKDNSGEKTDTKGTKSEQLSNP
In short: (§3)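 Same antibody-capture format as the other class I isoforms. HeLa-S3 lysate added at 100 μg/mL for HDAC1 and HDAC2, 1 h at 4 °C, then washed. Inhibitor in DMSO preincubated 15 min at RT; HDAC-Glo reagent added and luminescence read after 30-40 min. Concentrations are final. Signal corrected against a well without antibody; activity expressed as % of DMSO control.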

[9] = biological target: Histone deacetylase 1 (Homo sapiens) (UniProt Q13547); experiment: Inhibition of HDAC1 in human HeLa-S3 cell lysates assessed as remaining activity at 4 x 10^-5 M preincubated for 15 mins followed by HDAC-Glo substrate addition measured after 30 to 40 mins by […] relative to control; in short: as §2
[10] = biological target: Histone deacetylase 1 (Homo sapiens) (UniProt Q13547); experiment: Inhibition of HDAC1 in human HeLa-S3 cell lysates assessed as remaining activity at 5 x 10^-6 M preincubated for 15 mins followed by HDAC-Glo substrate addition measured after 30 to 40 mins by […] relative to control; in short: as §2
[11] = biological target: Histone deacetylase 3 (Homo sapiens) (UniProt O15379); experiment: Inhibition of HDAC3 in human HeLa-S3 cell lysates assessed as remaining activity at 4 x 10^-5 M preincubated for 15 mins followed by HDAC-Glo substrate addition measured after 30 to 40 mins by […] relative to control; in short: as §1
[12] = biological target: Histone deacetylase 2 (Homo sapiens) (UniProt Q92769); experiment: Inhibition of HDAC2 in human HeLa-S3 cell lysates assessed as remaining activity at 2 x 10^-5 M preincubated for 15 mins followed by HDAC-Glo substrate addition measured after 30 to 40 mins by fluorimetric method relative to control; in short: as §3
[13] = biological target: Histone deacetylase 2 (Homo sapiens) (UniProt Q92769); experiment: Inhibition of HDAC2 in human HeLa-S3 cell lysates assessed as remaining activity at 5 x 10^-6 M preincubated for 15 mins followed by HDAC-Glo substrate addition measured after 30 to 40 mins by […] relative to control; in short: as §3
[14] = biological target: Histone deacetylase 1 (Homo sapiens) (UniProt Q13547); experiment: Inhibition of HDAC1 in human HeLa-S3 cell lysates assessed as remaining activity at 2 x 10^-5 M preincubated for 15 mins followed by HDAC-Glo substrate addition measured after 30 to 40 mins by […] relative to control; in short: as §2
[15] = biological target: Histone deacetylase 2 (Homo sapiens) (UniProt Q92769); experiment: Inhibition of HDAC2 in human HeLa-S3 cell lysates assessed as remaining activity at 4 x 10^-5 M preincubated for 15 mins followed by HDAC-Glo substrate addition measured after 30 to 40 mins by […] relative to control; in short: as §3
[16] = system: U-937; experiment: Cytotoxicity against human U937 cells assessed as cell viability at 2.5 x 10^-4 M after 44 hrs by MTT assay relative to control; format: functional; settings: U-937, 44 h, read-out: Activity
[17] = system: U-937; experiment: Cytotoxicity against human U937 cells assessed as cell viability at 1 x 10^-3 M after 44 hrs by MTT assay relative to control; format: functional; settings: U-937, 44 h, read-out: Activity
[18] = system: U-937; experiment: Cytotoxicity against human U937 cells assessed as decrease in cell viability after 44 hrs by MTT assay; format: functional, cell-based; settings: Homo sapiens, U-937, 44 h
[19] = system: U-937; experiment: Cytotoxicity against human U937 cells assessed as cell viability at 5 x 10^-4 M after 44 hrs by MTT assay relative to control; format: functional; settings: U-937, 44 h, read-out: Activity
[20] = system: U-937; experiment: Cytotoxicity against human U937 cells assessed as cell viability at 80 uM after 44 hrs by MTT assay relative to control; format: functional; settings: U-937, 44 h, read-out: Activity
[21] = system: U-937; experiment: Cytotoxicity against human U937 cells assessed as cell viability at 4 x 10^-3 M after 44 hrs by MTT assay relative to control; format: functional; settings: U-937, 44 h, read-out: Activity
[22] = system: U-937; experiment: Cytotoxicity against human U937 cells assessed as cell viability at 3 x 10^-3 M after 44 hrs by MTT assay relative to control; format: functional; settings: U-937, 44 h, read-out: Activity
[23] = system: U-937; experiment: Cytotoxicity against human U937 cells assessed as cell viability at 80 uM after 44 hrs in presence of PCI-34051 by MTT assay relative to control; format: functional; settings: U-937, 44 h, read-out: Activity
[24] = system: U-937; experiment: Cytotoxicity against human U937 cells assessed as cell viability at 200 uM after 44 hrs in presence of tubastatin by MTT assay relative to control; format: functional; settings: U-937, 44 h, read-out: Activity
[25] = system: U-937; experiment: Cytotoxicity against human U937 cells assessed as cell viability at 200 uM after 44 hrs by MTT assay relative to control; format: functional; settings: U-937, 44 h, read-out: Activity
[26] = system: U-937; experiment: Cytotoxicity against human U937 cells assessed as cell viability at 5 x 10^-3 M after 44 hrs by MTT assay relative to control; format: functional; settings: U-937, 44 h, read-out: Activity
[27] = system: U-937; experiment: Cytotoxicity against human U937 cells assessed as cell viability at 1.25 x 10^-3 M after 44 hrs by MTT assay relative to control; format: functional; settings: U-937, 44 h, read-out: Activity
[28] = system: U-937; experiment: Cytotoxicity against human U937 cells assessed as cell viability at 2.5 x 10^-3 M after 44 hrs by MTT assay relative to control; format: functional; settings: U-937, 44 h, read-out: Activity

Sequence of Histone deacetylase 3 (Homo sapiens) (O15379 whole entry): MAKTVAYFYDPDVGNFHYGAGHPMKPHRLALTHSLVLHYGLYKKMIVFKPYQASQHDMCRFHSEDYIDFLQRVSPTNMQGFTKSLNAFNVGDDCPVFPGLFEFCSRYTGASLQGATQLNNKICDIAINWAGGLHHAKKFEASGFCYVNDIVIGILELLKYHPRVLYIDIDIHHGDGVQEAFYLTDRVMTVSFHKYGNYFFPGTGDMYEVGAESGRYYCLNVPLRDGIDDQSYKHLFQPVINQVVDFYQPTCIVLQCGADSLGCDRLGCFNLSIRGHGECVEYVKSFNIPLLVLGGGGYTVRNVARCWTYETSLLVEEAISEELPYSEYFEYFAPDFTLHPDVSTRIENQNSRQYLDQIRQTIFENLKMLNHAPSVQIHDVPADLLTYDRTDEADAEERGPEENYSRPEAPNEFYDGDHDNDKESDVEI

- Activity [1]: 89%
- Activity [2]: 77%
- Activity [3]: 25%
- Activity [4]: 54%
- Activity [5]: 72%
- Activity [6]: 67%
- Activity [7]: 24%
- Activity [8]: 29%
- Activity [9]: 38%
- Activity [10]: 88%
- Activity [11]: 39%
- Activity [12]: 71%
- Activity [13]: 96%
- Activity [14]: 53%
- Activity [15]: 43%
Compound: O=C(CC[C@@H](CCCC(=O)Nc1ccccc1)Cc1ccccc1)NO

Compound: CN1CCc2c(c3ccccc3n2Cc2ccc(C(=O)NO)cc2)C1 [TUBASTATIN A]
- viability at 250 µM [16]: 82%
- viability at 1000 µM [17]: 38%
- EC50 [18]: 83 µM
- viability at 500 µM [19]: 68%
- viability at 80 µM [20]: 44%
- viability at 4000 µM [21]: 17%
- viability at 3000 µM [22]: 19%
- viability at 80 µM [23]: 13%

Compound: COc1ccc(Cn2ccc3ccc(C(=O)NO)cc32)cc1
- EC50 [18]: 210 µM
- viability at 500 µM [19]: 85%
- viability at 200 µM [24]: 13%
- viability at 200 µM [25]: 62%
- viability at 5000 µM [26]: 9%
- viability at 1250 µM [27]: 71%
- viability at 2500 µM [28]: 50%
